Measured values from ChEMBL document CHEMBL3120060, “Synthesis, in vitro anticancer evaluation and in silico studies of novel imidazo[2,1-b]thiazole derivatives bearing pyrazole moieties” (2014).

Legend:
Type in all cases: functional
[1] = test system: SF-539; test: Cytotoxicity against human SF539 cells assessed as cell growth at 10 uM after 48 hrs by SRB assay; details: SF-539, 48 h, read-out: Activity
Method in brief: (§1)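 NCI-60 single-dose screen. Cell lines grown in RPMI 1640 with 5% FBS and 2 mM L-glutamine, plated at 5000–40,000 cells/well according to doubling time, then preincubated 24 h at 37 °C in 5% CO2. Compounds dissolved in DMSO, tested at 10^-5 M for 48 h. Adherent cells fixed with cold TCA (10% final) and stained with 0.4% SRB in 1% acetic acid. Growth expressed as percent of untreated control.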

[2] = test system: SF-268; test: Cytotoxicity against human SF268 cells assessed as cell growth at 10 uM after 48 hrs by SRB assay; details: SF-268, 48 h, read-out: Activity; method in brief: as §1
[3] = test system: SW-620; test: Cytotoxicity against human SW620 cells assessed as cell growth at 10 uM after 48 hrs by SRB assay; details: SW-620, 48 h, read-out: Activity
Method in brief: (§2)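 NCI-60 single-dose screen at 10^-5 M. Adherent lines are grown in RPMI 1640 with 5% FBS and 2 mM L-glutamine, seeded at 5000–40,000 cells/well by doubling time, and preincubated 24 h at 37 °C in 5% CO2. Drug is added from DMSO stock diluted in medium, then 48 h. Cells are fixed in cold TCA (final 10%) for 60 min and stained with 0.4% SRB in 1% acetic acid. Growth is expressed as % of untreated control using time-zero plates.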

[4] = test system: KM12; test: Cytotoxicity against human KM12 cells assessed as cell growth at 10 uM after 48 hrs by SRB assay; details: KM12, 48 h, read-out: Activity; method in brief: as §1
[5] = test system: HCT-116; test: Cytotoxicity against human HCT116 cells assessed as cell growth at 10 uM after 48 hrs by SRB assay; details: HCT-116, 48 h, read-out: Activity; method in brief: as §1
[6] = test system: HCC 2998; test: Cytotoxicity against human HCC2998 cells assessed as cell growth at 10 uM after 48 hrs by SRB assay; details: HCC 2998, 48 h, read-out: Activity; method in brief: as §1
[7] = test system: COLO 205; test: Cytotoxicity against human COLO205 cells assessed as cell growth at 10 uM after 48 hrs by SRB assay; details: COLO 205, 48 h, read-out: Activity; method in brief: as §1
[8] = test system: NCI-H522; test: Cytotoxicity against human NCI-H522 cells assessed as cell growth at 10 uM after 48 hrs by SRB assay; details: NCI-H522, 48 h, read-out: Activity; method in brief: as §1
[9] = test system: NCI-H460; test: Cytotoxicity against human NCI-H460 cells assessed as cell growth at 10 uM after 48 hrs by SRB assay; details: NCI-H460, 48 h, read-out: Activity; method in brief: as §1
[10] = test system: NCI-H322M; test: Cytotoxicity against human NCI-H322M cells assessed as cell growth at 10 uM after 48 hrs by SRB assay; details: read-out: Activity; method in brief: as §1
[11] = test system: NCI-H226; test: Cytotoxicity against human NCI-H226 cells assessed as cell growth at 10 uM after 48 hrs by SRB assay; details: NCI-H226, 48 h, read-out: Activity; method in brief: as §1
[12] = test system: HOP-92; test: Cytotoxicity against human HOP92 cells assessed as cell growth at 10 uM after 48 hrs by SRB assay; details: HOP-92, 48 h, read-out: Activity; method in brief: as §1
[13] = test system: A549; test: Cytotoxicity against human A549 cells assessed as cell growth at 10 uM after 48 hrs by SRB assay; details: A549, 48 h, read-out: Activity; method in brief: as §1
[14] = test system: RPMI-8226; test: Cytotoxicity against human RPMI8226 cells assessed as cell growth at 10 uM after 48 hrs by SRB assay; details: RPMI-8226, 48 h, read-out: Activity; method in brief: as §1
[15] = test system: MOLT-4; test: Cytotoxicity against human MOLT4 cells assessed as cell growth at 10 uM after 48 hrs by SRB assay; details: MOLT-4, 48 h, read-out: Activity; method in brief: as §1
[16] = test system: CCRF-CEM; test: Cytotoxicity against human CCRF-CEM cells assessed as cell growth at 10 uM after 48 hrs by SRB assay; details: read-out: Activity; method in brief: as §1
[17] = test system: T47D; test: Cytotoxicity against human T47D cells assessed as cell growth at 10 uM after 48 hrs by SRB assay; details: read-out: Activity; method in brief: as §2
[18] = test system: DU-145; test: Cytotoxicity against human DU145 cells assessed as cell growth at 10 uM after 48 hrs by SRB assay; details: DU-145, 48 h, read-out: Activity; method in brief: as §1
[19] = test system: PC-3; test: Cytotoxicity against human PC3 cells assessed as cell growth at 10 uM after 48 hrs by SRB assay; details: PC-3, 48 h, read-out: Activity; method in brief: as §1
[20] = test system: TK-10; test: Cytotoxicity against human TK10 cells assessed as cell growth at 10 uM after 48 hrs by SRB assay; details: TK-10, 48 h, read-out: Activity; method in brief: as §2
[21] = test system: SN12C; test: Cytotoxicity against human SN12C cells assessed as cell growth at 10 uM after 48 hrs by SRB assay; details: read-out: Activity; method in brief: as §1
[22] = test system: CAKI-1; test: Cytotoxicity against human CAKI-1 cells assessed as cell growth at 10 uM after 48 hrs by SRB assay; details: CAKI-1, 48 h, read-out: Activity; method in brief: as §1
[23] = test system: SK-OV-3; test: Cytotoxicity against human SKOV3 cells assessed as cell growth at 10 uM after 48 hrs by SRB assay; details: SK-OV-3, 48 h, read-out: Activity; method in brief: as §1
[24] = Cytotoxicity against human NCI-ADR-RES cells assessed as cell growth at 10 uM after 48 hrs by SRB assay; details: read-out: Activity; method in brief: as §1
[25] = test system: OVCAR-8; test: Cytotoxicity against human OVCAR8 cells assessed as cell growth at 10 uM after 48 hrs by SRB assay; details: OVCAR-8, 48 h, read-out: Activity; method in brief: as §1
[26] = Cytotoxicity against human OVCAR5 cells assessed as cell growth at 10 uM after 48 hrs by SRB assay; details: OVCAR-5, 48 h, read-out: Activity; method in brief: as §1
[27] = Cytotoxicity against human OVCAR4 cells assessed as cell growth at 10 uM after 48 hrs by SRB assay; details: OVCAR-4, 48 h, read-out: Activity; method in brief: as §1
[28] = test system: SK-MEL-28; test: Cytotoxicity against human SK-MEL-28 cells assessed as cell growth at 10 uM after 48 hrs by SRB assay; details: SK-MEL-28, 48 h, read-out: Activity; method in brief: as §1
[29] = test system: MDA-MB-435; test: Cytotoxicity against human MDA-MB-435 cells assessed as cell growth at 10 uM after 48 hrs by SRB assay; details: MDA-MB-435, 48 h, read-out: Activity; method in brief: as §1
[30] = test system: Malme-3M; test: Cytotoxicity against human MALME-3M cells assessed as cell growth at 10 uM after 48 hrs by SRB assay; details: read-out: Activity; method in brief: as §1
[31] = test system: LOX IMVI; test: Cytotoxicity against human LOXIMVI cells assessed as cell growth at 10 uM after 48 hrs by SRB assay; details: read-out: Activity; method in brief: as §1
[32] = test system: SNB-75; test: Cytotoxicity against human SNB75 cells assessed as cell growth at 10 uM after 48 hrs by SRB assay; details: SNB-75, 48 h, read-out: Activity; method in brief: as §1

Row | Structure (SMILES) | growth at 10 µM [1] [%] | growth at 10 µM [2] [%] | growth at 10 µM [3] [%] | growth at 10 µM [4] [%] | growth at 10 µM [5] [%] | growth at 10 µM [6] [%] | growth at 10 µM [7] [%] | growth at 10 µM [8] [%] | growth at 10 µM [9] [%] | growth at 10 µM [10] [%] | growth at 10 µM [11] [%] | growth at 10 µM [12] [%] | growth at 10 µM [13] [%] | growth at 10 µM [14] [%] | growth at 10 µM [15] [%] | growth at 10 µM [16] [%] | growth at 10 µM [17] [%] | growth at 10 µM [18] [%] | growth at 10 µM [19] [%] | growth at 10 µM [20] [%] | also measured
1 | O=C1CC(=O)N(c2cn3c(-c4ccccc4)csc3n2)N1 | 88.2 | 99.5 | 107 | 101 | 95.5 | 103 | 100 | 74.9 | 104 | 98.1 | 90 | 63.5 | 92.9 | 93 | 101 | 98.7 | 82.7 | 106 | 76.4 | 131 | growth at 10 µM [21]: 92.2%; growth at 10 µM [22]: 75.9%; growth at 10 µM [23]: 86.8%; growth at 10 µM [24]: 94.3%; growth at 10 µM [25]: 89.8%; growth at 10 µM [26]: 104%; growth at 10 µM [27]: 81.2%; growth at 10 µM [28]: 96.4%; growth at 10 µM [29]: 99.9%; growth at 10 µM [30]: 141%; growth at 10 µM [31]: 86.9%; growth at 10 µM [32]: 63.1%
2 | CC1=NN(c2cn3c(-c4ccc(C)cc4)csc3n2)C(=O)C1 | 102 | 111 | 105 | 104 | 94.4 | 103 | 106 | 88.9 | 105 | 105 | 89.7 | 65.5 | 98.3 | 93.6 | 78.9 | 94 | 80.6 | 113 | 75.3 | 135 | growth at 10 µM [21]: 96.4%; growth at 10 µM [22]: 84.5%; growth at 10 µM [23]: 95.5%; growth at 10 µM [24]: 99.3%; growth at 10 µM [25]: 102%; growth at 10 µM [26]: 124%; growth at 10 µM [27]: 99.9%; growth at 10 µM [28]: 98.5%; growth at 10 µM [29]: 83.6%; growth at 10 µM [30]: 107%; growth at 10 µM [31]: 93%; growth at 10 µM [32]: 79.1%
